The results in this text go back to the EternaBench riboswitch data.

Usually apparent Kd stands for the concentration giving half-maximal binding under the conditions of the assay.

In the data set the test system is MS2 coat protein. Nature of the data set: apparent Kd, MS2 coat protein; higher = weaker binding; RNA-MaP array. In short, it runs like this: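 On an Illumina sequencing chip, sequenced DNA templates served for transcription of the designed RNAs, which were then bound at room temperature by fluorescently labeled MS2 coat protein at 1.5 nM to 3 μM, with or without input ligand. Apparent Kd is the median of the fits to each cluster's binding curve. Only designs measured on at least 10 clusters were kept.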

Where [1] appears, read: designed as: OFF switch for tryptophan, no ligand.
Setting [2] is: ligand present: tryptophan, designed as: OFF switch for tryptophan.
Where [3] appears, read: designed as: OFF switch for flavin mononucleotide, no ligand.
[4] abbreviates: ligand present: flavin mononucleotide, designed as: OFF switch for flavin mononucleotide.
Where [5] appears, read: designed as: ON switch for theophylline, no ligand.
Setting [6] is: ligand present: theophylline, designed as: ON switch for theophylline.
Setting [7] is: designed as: ON switch for flavin mononucleotide, no ligand.
The mark [8] stands for this setting: ligand present: flavin mononucleotide, designed as: ON switch for flavin mononucleotide.

Consider “UUUAACAAGAACGUCCUGAGUGACAAGCUACGAGGACCGGUACGGCCGCCACUCGUACCAAAACAUGAGGAUCACCCAUGUUAAA”, for which the “apparent Kd” value stood at 17.4 nM under setting [1] and 17.8 nM under setting [2].

On to “AAGCUUCAACUUCAUUCACAUGAGGAUCACCCAUGUGAUCCGAGAAGGUUUCACUAGAAUUCUGAAAAGGAUAUCGAUCACAAU”, for which the “apparent Kd” value reads like this: under setting [3], 16.2 nM; under setting [4], 19.7 nM.

In the case of “ACAAGCCGAGGAUAUACAAGAAAGGCAAGACUGAUAAGAUAACAUGAGGAUCACCCAUGUAGAAGGCGGAAUAC”, the “apparent Kd” value worked out at 10.4 nM under setting [3] and 14.1 nM under setting [4].

On to “UACAUACAUGAGGAUCACCCAUGUUGCGAUACCAGCGAAAGAGACCGCCCUUGGCAGCGCUCAUUUAGUUCCAUUCUUGAUCGAA”, for which the “apparent Kd” value by setting is: under setting [5], 14.3 nM; under setting [6], 25.1 nM.

Consider “UAGAGCGGCAACAUGAGGAUCACCCAUGUGGGCGAUGAGGCUCAGGAUAUACACCACCGCUGGACGUAGAAGGGAGACUCGCCG”, for which the “apparent Kd” value by setting is: under setting [3], 41.1 nM; under setting [4], 20.1 nM.

On to “GUGUUAUAUCCGUAACAUGAGGAUCACCCAUGUGUGAGAUCGAAGGAUAUCUGUCUGAGCUCAAAAGAGAAGGUCGAUACAAUG”, for which the “apparent Kd” value is, setting by setting: under setting [3], 57.6 nM; under setting [4], 44.9 nM.

Regarding “ACCAUCACAUGAGGAUCACCCAUGUAAAUAACUACAUAGACGGAGGAUAUCACAAUAACAGCGAAAGAGAAGGCCGGUGUAAAA”, the “apparent Kd” value runs as follows: under setting [7], 11.5 nM; under setting [8], 8.1 nM.

Turning to “AAGCGUUCAGGAUAUACAUGAGGAUCACCCAUGUAAUGGAUGCUGCAUUACCGGGCGAGUAGAAGGGAAACGUC”, the “apparent Kd” value is 6.09 nM under setting [3] and 6.24 nM under setting [4].

Turning to “UAUCUAACGAAGGAUACCAGUACAUGAGAGUACAUGAGGAUCACCCAUGUUAGAUACGGGUACCCUUGGCAGCCUCACCUACACC”, the “apparent Kd” value by setting is: under setting [5], 56.8 nM; under setting [6], 63.3 nM.

Regarding “CCGACCCAAGGAUAUACAUGAGGAUCACCCAUGUAUAAAAUAUACCAAGGUAAAAUAUGUAGAAGGAGGAUAUG”, the “apparent Kd” value is 6.54 nM under setting [3] and 6.17 nM under setting [4].

For “UAGACUCAGUAGAAGGAUGAUAUUACGAUAUAACGUGACAUGAGGAUCACCCAUGUCUUCUGGUCAUAGGAUAUACGCGAAAUG”, the “apparent Kd” value is, setting by setting: under setting [7], 45.6 nM; under setting [8], 21.3 nM.

Consider “UGGAGAUAGACGGCCGCCACUAACAUGAGGAUCACCCAUGUCGUCACGAAUGGAUGGCCCUAGAAUAGGACCGGGUCCGGAUUCA”, for which the “apparent Kd” value reads like this: under setting [1], 33.6 nM; under setting [2], 34.8 nM.

On to “UGGUGGAAGACAUGAGGAUCACCCAUGUUCGUAGAUGCCGAGCAGGAUAUUAGAUCAUAAACCAGUAAGAAGGGCUGAGUGUCU”, for which the “apparent Kd” value was 31.8 nM under setting [7] and 26.1 nM under setting [8].

For the sequence “AUAUUCGUUCAGGAUAUGUUAAGCUCACGCCUAACAGAAGGGAAUACAUGAGGAUCACCCAUGUGGUGAUGGGA”, the “apparent Kd” value under setting [3] stood at 498 nM and the “apparent Kd” value under setting [4] worked out at 426 nM.

As for “AUGAUAUGGGACAUGAGGAUCACCCAUGUCGGCUUUGUCACGCAGGAUAUUGCGACUCAAAUCGUCAAGAAGGGCGGAGACUCC”, the “apparent Kd” value by setting is: under setting [3], 21.5 nM; under setting [4], 19.6 nM.

Take “UGGUCAGAUGUAAGGAUAUUCGCUCUAAUUUCUCAGAAGAAGGUACAUGAGGAUCACCCAUGUAAUAAAGAAAA”: the “apparent Kd” value amounted to 9.38 nM under setting [3] and 19.6 nM under setting [4].

In the case of “GUCCUUAUAACAUGAGGAUCACCCAUGUAAUUCAAUCUGCGAGAGGAUAUGUCUGAGCAUCCCACACAGAAGGCUCCGGAACAG”, the “apparent Kd” value under setting [3] worked out at 22.8 nM and the “apparent Kd” value under setting [4] amounted to 20.1 nM.

With “CACAUGUCAGGAUAUAGCGAUACAGUUCGACCACUUACUGCCUAGAAGGGACAUGAGGAUCACCCAUGUAAAAG”, the “apparent Kd” value under setting [3] was 26.1 nM and the “apparent Kd” value under setting [4] is 61.2 nM.

As to “GGGUUAAAGCAGAAGGGUUACGGACAAAAUUAAACAGGAUAUGCCGUAAUACAUGAGGAUCACCCAUGUCAUACGUCAUCAGGG”, the “apparent Kd” value amounted to 18.9 nM under setting [7] and 16 nM under setting [8].

Consider “AUCAUCAGUUCGGCCGCCACUGUUUGGCACAGUUGUAUCGUACAUGAGGAUCACCCAUGUCACCACAGGACCGGGAACGCCGUCG”, for which the “apparent Kd” value under setting [1] was 16.1 nM and the “apparent Kd” value under setting [2] is 17.3 nM.

As for “UAAUUCACUAUUCACGGUCCGAUGUUCGAUACCAGAUCAUUUCGAAUCCCUUGGCAGCGAUUAACAUGAGGAUCACCCAUGUAAC”, the “apparent Kd” value runs as follows: (designed as: OFF switch for theophylline, no ligand) 32.2 nM; (ligand present: theophylline, designed as: OFF switch for theophylline) 83.9 nM.

Take “UAUGGACAUGAGGAUCACCCAUGUGGUAGAUGCUUAGGAUAUUAGACAGGAUACAUGUACUAAGAAGGAAGAUGGU”: the “apparent Kd” value under setting [7] was found to be 266 nM and the “apparent Kd” value under setting [8] was determined as 102 nM.
